Source: ChEMBL document CHEMBL2029242 (J Med Chem, 2012)

Columns and labels:
[1] = molecular target: Aurora kinase A (Homo sapiens, UniProt O14965); assay: Inhibition of Aurora A in human HEK293 cells after 1 hr by competition binding assay; assay type: cell-based
Method in brief: (§1)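 KINOMEscan competition binding. Binding reactions ran at rt for 1 h. Unbound kinase was captured on an immobilized affinity ligand and quantified by qPCR. Each kinase was tested individually.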

[2] = AUC (infinity) in athymic nude mouse at 100 mg/kg, po; assay type: ADME, organism-based; design: time infinity, dose 100 mg/kg, route oral; details: plasma
Method in brief: (§2)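 Single-dose PK. Rats: male Sprague−Dawley, jugular-catheterized, 1 mg/kg iv in 3:1 PEG400/water (n = 2) and 10 mg/kg po in Pharmatek #6 (n = 3). Female athymic nude mice: 100 mg/kg po in Pharmatek #6 (n = 3). Beagle dogs and male cynomolgus monkeys (n = 3): crossover, 1 mg/kg iv and 10 mg/kg po in 22% HPβCD, overnight fast. Plasma LC-MS/MS to 24 h; noncompartmental parameters, mean ± SD.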

[3] = test system: SK-MEL-28; assay: Cytotoxicity against human SK-MEL-28 cells expressing BRAF V600E mutant after 72 hrs by cell titer blue assay; assay type: functional, cell-based; details: SK-MEL-28, 72 h
Method in brief: (§3)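 Cells were grown in ATCC-recommended media and kept overnight in 0.5% serum. They were then exposed to compound for 72 h, and Cell Titer Blue was added for 3 h. EC50 came from fluorometric concentration−response curves, run in duplicate and repeated at least once.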

[4] = Cmax in athymic nude mouse at 100 mg/kg, po; assay type: ADME, organism-based; design: dose 100 mg/kg, route oral; details: in vivo; method in brief: as §2
[5] = molecular target: Tyrosine-protein kinase JAK2 (Homo sapiens, UniProt O60674); assay: Inhibition of JAK2 in human HEK293 cells after 1 hr by competition binding assay; assay type: cell-based
Tyrosine-protein kinase JAK2, sequence (O60674 whole entry): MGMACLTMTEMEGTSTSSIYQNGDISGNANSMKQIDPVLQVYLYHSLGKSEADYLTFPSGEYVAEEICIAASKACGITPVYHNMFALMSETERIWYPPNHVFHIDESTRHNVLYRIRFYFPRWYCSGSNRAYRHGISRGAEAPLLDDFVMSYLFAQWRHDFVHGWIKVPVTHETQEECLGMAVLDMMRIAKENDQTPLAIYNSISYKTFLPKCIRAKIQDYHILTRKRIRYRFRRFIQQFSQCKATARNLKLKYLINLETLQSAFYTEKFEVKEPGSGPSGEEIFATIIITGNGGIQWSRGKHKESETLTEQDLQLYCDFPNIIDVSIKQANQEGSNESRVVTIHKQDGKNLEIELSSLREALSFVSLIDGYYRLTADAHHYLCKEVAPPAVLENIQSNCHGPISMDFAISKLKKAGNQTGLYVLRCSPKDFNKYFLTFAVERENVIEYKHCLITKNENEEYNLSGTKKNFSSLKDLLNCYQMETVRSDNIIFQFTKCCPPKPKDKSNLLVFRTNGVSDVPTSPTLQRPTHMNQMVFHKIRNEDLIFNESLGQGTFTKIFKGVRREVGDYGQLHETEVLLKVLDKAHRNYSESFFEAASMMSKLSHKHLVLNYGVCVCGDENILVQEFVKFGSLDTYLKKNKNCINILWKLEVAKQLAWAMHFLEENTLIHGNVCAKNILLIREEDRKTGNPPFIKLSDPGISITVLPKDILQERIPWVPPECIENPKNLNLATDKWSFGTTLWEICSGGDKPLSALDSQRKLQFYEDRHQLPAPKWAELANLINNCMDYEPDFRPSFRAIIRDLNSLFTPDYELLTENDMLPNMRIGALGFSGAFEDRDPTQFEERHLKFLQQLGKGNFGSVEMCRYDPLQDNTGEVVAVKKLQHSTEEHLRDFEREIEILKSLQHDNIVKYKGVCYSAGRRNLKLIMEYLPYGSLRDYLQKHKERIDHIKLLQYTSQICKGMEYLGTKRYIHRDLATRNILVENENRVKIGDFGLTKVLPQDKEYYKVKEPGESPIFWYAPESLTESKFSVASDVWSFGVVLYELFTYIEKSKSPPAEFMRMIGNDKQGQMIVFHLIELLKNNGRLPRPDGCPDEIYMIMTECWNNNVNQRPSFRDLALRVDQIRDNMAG
Method in brief: (§4)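 Unbound kinase was captured on immobilized affinity ligand and quantified by qPCR. Kd came from eleven serial 3-fold dilutions, as the mean of duplicates.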

[6] = molecular target: Macrophage colony-stimulating factor 1 receptor (Homo sapiens, UniProt P07333); assay: Inhibition of CSF1R in human HEK293 cells after 1 hr by competition binding assay; assay type: cell-based; method in brief: as §4
[7] = test system: Mus musculus; assay: Inhibition of BRAF V600E mutant-mediated MEK phosphorylation in human COLO205 cells xenografted in athymic nude mouse at 30 mg/kg, po after 6 hrs; assay type: functional; details: COLO 205, 6 h
Method in brief: (§5)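 Mice bearing Colo-205 xenografts got one oral dose in 22% HPβCD; vehicle controls were run. Tumors were collected at time points over 24 h and lysed. pMEK and total MEK in the lysates were measured by immunoblotting and ELISA, and pMEK was normalized to total MEK.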

[8] = test system: COLO 205; assay: Antitumor activity against human COLO205 cells xenografted in athymic nude mouse assessed as partial tumor regression at 30 mg/kg, po bid for 14 days; assay type: functional
Method in brief: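 Athymic nude mice carried subcutaneous flank Colo-205 xenografts (1 × 10^6 cells), randomized at 150−200 mm3 (n = 10/group). Oral dosing BID for 14 days in 22% HPβCD against vehicle controls. Caliper volumes W2(L/2) taken three times weekly. Partial regression: volume fell in ≥3 successive measurements to below the starting volume while the tumor stayed palpable.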

[9] = molecular target: Phosphatidylinositol 4,5-bisphosphate 3-kinase catalytic subunit alpha isoform (Homo sapiens, UniProt P42336); assay: Inhibition of PIK3-CA in human HEK293 cells after 1 hr by competition binding assay; assay type: cell-based; method in brief: as §4
Phosphatidylinositol 4,5-bisphosphate 3-kinase catalytic subunit alpha isoform, sequence (P42336 whole entry, canonical isoform): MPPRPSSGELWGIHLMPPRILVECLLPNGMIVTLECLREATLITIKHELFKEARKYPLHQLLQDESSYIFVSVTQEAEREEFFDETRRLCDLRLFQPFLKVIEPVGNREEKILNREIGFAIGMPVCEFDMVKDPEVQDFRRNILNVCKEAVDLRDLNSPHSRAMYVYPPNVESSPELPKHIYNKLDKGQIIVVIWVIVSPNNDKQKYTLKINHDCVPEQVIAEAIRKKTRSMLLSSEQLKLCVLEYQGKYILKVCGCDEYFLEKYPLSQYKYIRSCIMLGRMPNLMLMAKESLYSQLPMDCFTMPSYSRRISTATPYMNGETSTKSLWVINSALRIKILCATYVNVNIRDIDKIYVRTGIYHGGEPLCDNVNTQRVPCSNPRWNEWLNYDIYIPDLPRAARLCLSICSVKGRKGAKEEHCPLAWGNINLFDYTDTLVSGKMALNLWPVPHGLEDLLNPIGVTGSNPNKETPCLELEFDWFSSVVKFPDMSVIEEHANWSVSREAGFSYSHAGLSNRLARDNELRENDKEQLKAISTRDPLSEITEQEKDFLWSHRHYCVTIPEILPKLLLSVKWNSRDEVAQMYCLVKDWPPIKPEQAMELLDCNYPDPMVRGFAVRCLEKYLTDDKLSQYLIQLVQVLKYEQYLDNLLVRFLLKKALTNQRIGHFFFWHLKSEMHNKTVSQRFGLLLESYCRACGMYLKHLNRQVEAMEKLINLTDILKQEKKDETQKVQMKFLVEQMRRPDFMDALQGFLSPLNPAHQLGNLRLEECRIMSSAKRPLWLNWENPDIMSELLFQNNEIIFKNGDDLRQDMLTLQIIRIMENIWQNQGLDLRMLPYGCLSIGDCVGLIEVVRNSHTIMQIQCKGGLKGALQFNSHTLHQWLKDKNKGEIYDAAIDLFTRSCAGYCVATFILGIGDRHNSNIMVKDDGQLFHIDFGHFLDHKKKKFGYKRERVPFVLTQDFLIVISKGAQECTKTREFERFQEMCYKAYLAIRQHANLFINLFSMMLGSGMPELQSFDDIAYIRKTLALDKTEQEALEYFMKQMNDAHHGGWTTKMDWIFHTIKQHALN

[10] = Volume of distribution in Cynomolgus monkey at 1 mg/kg, iv and 10 mg/kg, po; assay type: ADME, organism-based, Macaca fascicularis; details: in vivo
Method in brief: (§6)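 Male non-naive cynomolgus monkeys (2.6–3.4 kg) and beagle dogs (10.3–11.9 kg), n = 3 each, were dosed in a crossover design with a ≥7-day washout. Doses were 10 mg/kg by nasogastric gavage and 1 mg/kg as a saphenous iv bolus, both free base in 22% HPβCD. Animals were fasted overnight until about 4 h post dose. Femoral plasma was sampled from predose to 24 h and analyzed by LC-MS/MS. Parameters came from noncompartmental analysis; mean ± SD reported.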

[11] = molecular target: Tyrosine-protein kinase JAK1 (Homo sapiens, UniProt P23458); assay: Inhibition of JAK1 in human HEK293 cells after 1 hr by competition binding assay; assay type: cell-based; method in brief: as §1
Tyrosine-protein kinase JAK1, sequence (P23458 whole entry): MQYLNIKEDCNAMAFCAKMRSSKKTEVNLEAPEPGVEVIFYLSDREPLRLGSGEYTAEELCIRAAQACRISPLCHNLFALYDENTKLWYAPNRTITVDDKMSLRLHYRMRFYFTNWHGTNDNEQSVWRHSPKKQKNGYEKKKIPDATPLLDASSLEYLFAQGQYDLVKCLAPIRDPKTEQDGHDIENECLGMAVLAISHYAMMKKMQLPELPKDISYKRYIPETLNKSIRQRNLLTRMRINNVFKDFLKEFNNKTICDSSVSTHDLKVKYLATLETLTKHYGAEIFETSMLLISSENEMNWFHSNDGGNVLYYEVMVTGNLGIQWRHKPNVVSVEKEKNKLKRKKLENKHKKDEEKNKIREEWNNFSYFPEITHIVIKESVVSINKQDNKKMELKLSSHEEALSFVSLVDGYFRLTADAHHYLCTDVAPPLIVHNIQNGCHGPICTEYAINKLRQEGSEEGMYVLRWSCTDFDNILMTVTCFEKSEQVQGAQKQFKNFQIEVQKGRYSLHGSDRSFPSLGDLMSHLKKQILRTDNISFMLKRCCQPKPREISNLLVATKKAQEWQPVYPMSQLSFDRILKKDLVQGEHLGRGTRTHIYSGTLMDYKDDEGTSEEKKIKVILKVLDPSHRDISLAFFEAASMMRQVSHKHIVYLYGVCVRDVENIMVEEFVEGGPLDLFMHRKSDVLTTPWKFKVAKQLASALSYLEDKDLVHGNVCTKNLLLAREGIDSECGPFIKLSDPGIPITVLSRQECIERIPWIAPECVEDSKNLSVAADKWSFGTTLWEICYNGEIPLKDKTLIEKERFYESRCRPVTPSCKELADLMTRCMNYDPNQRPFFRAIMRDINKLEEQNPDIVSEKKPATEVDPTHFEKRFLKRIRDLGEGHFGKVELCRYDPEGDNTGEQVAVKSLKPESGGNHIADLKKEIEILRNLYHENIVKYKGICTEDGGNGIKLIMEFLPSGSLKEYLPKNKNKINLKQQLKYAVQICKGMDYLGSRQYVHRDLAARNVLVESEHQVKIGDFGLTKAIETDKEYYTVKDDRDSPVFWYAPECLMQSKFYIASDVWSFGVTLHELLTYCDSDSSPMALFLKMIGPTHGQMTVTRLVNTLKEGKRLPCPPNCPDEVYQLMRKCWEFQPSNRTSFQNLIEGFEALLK

[12] = test system: COLO 205; assay: Cytotoxicity against human COLO205 cells expressing BRAF V600E mutant after 72 hrs by cell titer blue assay; assay type: functional, cell-based; details: COLO 205, 72 h; method in brief: as §3
[13] = molecular target: Serine/threonine-protein kinase B-raf (Homo sapiens, UniProt P15056, V600E)
Serine/threonine-protein kinase B-raf, sequence (P15056 2-766 V600E limits assumed): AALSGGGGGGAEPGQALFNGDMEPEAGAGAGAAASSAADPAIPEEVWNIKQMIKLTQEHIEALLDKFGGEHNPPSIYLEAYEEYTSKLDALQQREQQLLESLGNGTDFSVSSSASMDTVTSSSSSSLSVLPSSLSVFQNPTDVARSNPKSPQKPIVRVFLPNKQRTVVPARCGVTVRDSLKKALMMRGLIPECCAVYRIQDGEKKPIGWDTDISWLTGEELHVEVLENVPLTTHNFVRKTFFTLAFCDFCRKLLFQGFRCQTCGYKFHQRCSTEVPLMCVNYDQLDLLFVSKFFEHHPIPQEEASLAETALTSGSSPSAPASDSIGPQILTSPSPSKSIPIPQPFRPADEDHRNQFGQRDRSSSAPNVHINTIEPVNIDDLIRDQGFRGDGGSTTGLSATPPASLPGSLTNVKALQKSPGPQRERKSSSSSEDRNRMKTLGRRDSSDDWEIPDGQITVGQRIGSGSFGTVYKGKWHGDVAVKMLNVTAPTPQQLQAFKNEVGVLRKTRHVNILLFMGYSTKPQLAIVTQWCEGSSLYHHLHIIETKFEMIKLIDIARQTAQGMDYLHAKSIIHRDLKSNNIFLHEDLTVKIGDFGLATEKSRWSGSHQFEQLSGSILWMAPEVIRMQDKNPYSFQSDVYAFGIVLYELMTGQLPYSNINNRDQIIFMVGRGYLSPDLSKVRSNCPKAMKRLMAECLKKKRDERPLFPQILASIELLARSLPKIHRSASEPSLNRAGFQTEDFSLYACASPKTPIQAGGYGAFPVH

[14] = Stability in rat liver microsomes assessed as compound remaining at 1 uM after 60 mins; assay type: ADME, Microsome; details: read-out: Stability
Method in brief: (§7)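 Pooled liver microsomes (0.5 mg/mL) were premixed with 0.1 M phosphate buffer pH 7.4, 6.5 mM MgCl2 and test compound (1 μM final, 0.2% DMSO). NADPH (1 mM) started the reaction at 37 °C, in duplicate. Minus-NADPH and testosterone controls were included. Aliquots were taken at 0, 5, 15, 30 and 60 min and quenched in acetonitrile containing internal standard.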

[15] = Tmax in beagle dog at 10 mg/kg, po; assay type: ADME, organism-based, Canis lupus familiaris; design: dose 10 mg/kg, route oral; details: in vivo; method in brief: as §6
[16] = test system: Mus musculus; assay: Inhibition of BRAF V600E mutant-mediated MEK phosphorylation in human COLO205 cells xenografted in athymic nude mouse at 55 mg/kg, po after 2 hrs; assay type: functional; details: COLO 205, 2 h; method in brief: as §5
[17] = Tmax in athymic nude mouse at 100 mg/kg, po; assay type: ADME, organism-based; design: dose 100 mg/kg, route oral; details: in vivo
Method in brief: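 Female athymic nude mice (20–25 g, n = 3) received a single oral dose of 100 mg/kg in Pharmatek #6, calculated as free base. Blood was drawn into K3EDTA at 15 and 30 min and at 1, 2, 4, 6 and 24 h. Plasma was analyzed by LC-MS/MS. Parameters came from noncompartmental linear-trapezoidal analysis; mean ± SD reported.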

[18] = test system: DU-145; assay: Cytotoxicity against human DU145 cells expressing wild type BRAF after 72 hrs by cell titer blue assay; assay type: functional, cell-based; details: DU-145, 72 h; method in brief: as §3
[19] = test system: Mus musculus; assay: Toxicity in athymic nude mouse xenografted with human COLO205 cells at 30 mg/kg, po bid for 14 days; assay type: organism-based, COLO 205; design: dose 30 mg/kg, route oral; details: in vivo, 336 h
Method in brief: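 Athymic nude mice (20–25 g) were inoculated subcutaneously in the flank with 1×10^6 Colo-205 cells. At 150–200 mm3 they were randomized (n = 10/group) to oral vehicle (22% HPβCD) or 10, 30 or 100 mg/kg BID for 14 days. Calipers were used three times weekly. Body weight and behavior were monitored, with 7–10 days of follow-up after dosing. Partial regression meant volume falling in ≥3 successive measurements, ending below baseline but still palpable.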

[20] = Half life in Cynomolgus monkey liver microsomes; assay type: ADME, Macaca fascicularis, Microsome
Method in brief: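 Pooled liver microsomes (0.5 mg/mL) in 0.1 M phosphate pH 7.4 with 6.5 mM MgCl2 and compound at 1 μM (0.2% DMSO). NADPH (1 mM) started the reaction at 37 °C, with minus-NADPH and testosterone controls. Aliquots taken at 0, 5, 15, 30 and 60 min were quenched in acetonitrile; duplicates.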

[21] = test system: Liver microsomes; assay: Intrinsic clearance in human liver microsomes; assay type: ADME, Microsome; method in brief: as §7

Aurora kinase A, sequence (O14965 whole entry): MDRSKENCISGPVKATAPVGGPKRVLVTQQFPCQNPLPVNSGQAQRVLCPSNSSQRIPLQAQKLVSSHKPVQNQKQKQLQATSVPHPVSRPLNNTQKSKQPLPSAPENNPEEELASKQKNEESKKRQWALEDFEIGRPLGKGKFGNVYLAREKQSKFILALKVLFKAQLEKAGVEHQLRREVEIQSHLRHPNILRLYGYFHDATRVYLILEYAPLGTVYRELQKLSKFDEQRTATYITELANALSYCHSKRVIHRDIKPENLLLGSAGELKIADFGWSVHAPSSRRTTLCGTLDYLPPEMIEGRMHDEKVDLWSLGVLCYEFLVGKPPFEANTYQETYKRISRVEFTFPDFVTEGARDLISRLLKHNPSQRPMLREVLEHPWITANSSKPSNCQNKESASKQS

COc1cc2ncnc(Oc3cccc(NC(=O)Nc4cc(C(C)(C)C(F)(F)F)on4)c3)c2cc1OC [CEP-32496]
Kd [1]: > 10000 nM
AUC(0-inf) [2]: 394 µM·h
EC50 [3]: 454 nM
Cmax [4]: 35.6 µM
Kd [5]: 4700 nM
Kd [6]: 9 nM
inhibition in vivo at 30 mg/kg [7]: 75%
Activity [8]: 40%
Kd [9]: > 10000 nM
Vd [10]: 2.5 L/kg
Kd [11]: > 10000 nM
EC50 [12]: 36 nM
Kd [13]: 14 nM
remaining at 1 h, 1 µM [14]: 81%
Tmax [15]: 2 h
inhibition in vivo at 55 mg/kg [16]: 75%
Tmax [17]: 1.3 h
EC50 [18]: 2910 nM
Activity [19]: Non-toxic
half-life [20]: > 1 h
CLH [21]: < 23 µL/min/mg
